# Test results taken from ChEMBL document CHEMBL2150951, “Studies on the antimicrobial properties of N-acylated ciprofloxacins” (2012).
# The source made the active and inactive calls. The rule behind the calls is not given here.
# How the values were obtained:
# [1] = test system: Staphylococcus aureus; assay: Antibacterial activity against methicillin-resistant Staphylococcus aureus ATCC 43300; assay type: functional
# How it was run: (§1)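 MIC against S. aureus strains was run by an earlier published procedure, tested in triplicate. Values were averaged and expressed as µg/ml of compound.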
# [2] = test system: Bartonella quintana; assay: Antibacterial activity against Bartonella quintana ATCC VR358 at 20 ug per disc after 7 days by Kirby-Bauer disc diffusion assay; assay type: functional; conditions: ATCC VR358, 168 h, read-out: DIZ
# How it was run: (§2)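 Each paper disk was loaded with 20 µl of a 1 mg/ml solution, dried for 20 min and stored desiccated at 4 °C. Growth from 4-day plates was suspended in heart infusion broth to McFarland 2.0 and swabbed onto chocolate agar (heart infusion agar base with 5% bovine hemoglobin). Plates were incubated 1 week at 37 °C in 5% CO2. Zone diameter was read to the nearest mm, in triplicate and averaged.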
# [3] = test system: Escherichia coli; assay: Inhibition of Escherichia coli DNA gyrase-mediated formation of supercoiled form of pUC19 at 1 to 100 ug/mL by gel electrophoresis
# How it was run: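 Relaxed circular pUC19 was incubated with purified E. coli DNA gyrase and compound for 1 h at 37 °C. Relaxed and supercoiled DNA were resolved and quantified by gel electrophoresis.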
# [4] = Antibacterial activity against Bartonella henselae ATCC 49882 after 7 days by agar dilution method; assay type: functional, Bartonella henselae str. Houston-1; conditions: ATCC 49882, 168 h
# How it was run: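 Agar dilution on chocolate agar containing compound at 10.0, 1.0 and 0.1 µg/ml, with 2-fold steps at and below 1.0 µg/ml for compounds active there. Controls were DMSO-only and drug-free plates. 25 µl of a McFarland 2.0 suspension in heart infusion broth was spotted and incubated 7 days at 37 °C in 5% CO2. Growth was scored +/− on duplicate plates; triplicate results were averaged.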
# [5] = Antibacterial activity against Bartonella henselae ATCC 49882 at 20 ug per disc after 7 days by Kirby-Bauer disc diffusion assay; assay type: functional, Bartonella henselae str. Houston-1; conditions: ATCC 49882, 168 h, read-out: DIZ; how it was run: as §2
# [6] = test system: Staphylococcus aureus; assay: Antibacterial activity against methicillin-susceptible Staphylococcus aureus SH1000; assay type: functional
# How it was run: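 MIC in µg/ml, tested in triplicate and averaged, with ciprofloxacin as positive control.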
# [7] = test system: Bartonella vinsonii; assay: Antibacterial activity against Bartonella vinsonii ATCC VR152 at 20 ug per disc after 7 days by Kirby-Bauer disc diffusion assay; assay type: functional; conditions: ATCC VR152, 168 h, read-out: DIZ; how it was run: as §2
# [8] = test system: Escherichia coli; assay: Antibacterial activity against Escherichia coli DH5alpha at 50 ug per disc by Kirby-Bauer disc diffusion assay; assay type: functional; conditions: DH5[alpha], read-out: DIZ
# How it was run: (§3)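 Disks carried 50 µg of compound. Zone diameter was measured to the nearest mm and averaged over three independent experiments. A value of 6 mm, the disk diameter, was recorded where no inhibition was seen.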
# [9] = test system: Staphylococcus aureus; assay: Antibacterial activity against methicillin-resistant Staphylococcus aureus isolate CBD 635 at 50 ug per disc by Kirby-Bauer disc diffusion assay; assay type: functional; conditions: read-out: DIZ
# How it was run: (§4)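 Kirby-Bauer disk diffusion with 50 µg compound per 6 mm paper disk. Organisms were grown and plated by an earlier method. The zone-of-inhibition diameter was recorded to the nearest mm and averaged over three independent experiments. No zone was reported as 6 mm, the disk diameter.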
# [10] = test system: Staphylococcus aureus; assay: Antibacterial activity against methicillin-resistant Staphylococcus aureus isolate CBD 635; assay type: functional; how it was run: as §1
# [11] = test system: Bacillus anthracis; assay: Antibacterial activity against Bacillus anthracis sterne at 50 ug per disc by Kirby-Bauer disc diffusion assay; assay type: functional; conditions: read-out: DIZ; how it was run: as §4
# [12] = test system: Enterococcus faecalis; assay: Antibacterial activity against Enterococcus faecalis DS16 at 50 ug per disc by Kirby-Bauer disc diffusion assay; assay type: functional; conditions: read-out: DIZ; how it was run: as §3
# [13] = test system: Bartonella elizabethae; assay: Antibacterial activity against Bartonella elizabethae F9251 at 20 ug per disc after 7 days by Kirby-Bauer disc diffusion assay; assay type: functional; conditions: F9251, 168 h, read-out: DIZ; how it was run: as §2
# [14] = Antibacterial activity against Bartonella henselae Houston-1 infected in human HMEC1 cells assessed as intracellular bacterial load at 1 ug/mL incubated for 96 hrs followed by compound washout measured after 7 days relative to control; assay type: functional, Bartonella henselae str. Houston-1
# How it was run: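 HMEC-1 cells grown in MCDB131 with 10% FBS, EGF and hydrocortisone were infected with B. henselae Houston-1 at MOI 100 for 4 h. Extracellular bacteria were killed with gentamicin (200 µg/ml, 1 h), then compound was added at 0.1 or 1.0 µg/ml for 96 h. After washing, cells were lysed with 0.1% saponin and lysates plated on chocolate agar for 7 days. CFU are given as a percentage of the media-only control.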
SMILES,MIC [1],zone of inhibition at 20 µg/disc [2],gyrase inhibition (active/inactive) [3],MIC [4],zone of inhibition at 20 µg/disc [5],MIC [6],zone of inhibition at 20 µg/disc [7],zone of inhibition at 50 µg/disc [8],zone of inhibition at 50 µg/disc [9],MIC [10],zone of inhibition at 50 µg/disc [11],zone of inhibition at 50 µg/disc [12],zone of inhibition at 20 µg/disc [13],Activity [14]
CCCCCC(=O)N1CCN(c2cc3c(cc2F)c(=O)c(C(=O)O)cn3C2CC2)CC1,25 µg/mL,30 mm,Active,5 µg/mL,31 mm,20 µg/mL,21 mm,30 mm,36 mm,> 100 µg/mL,77 mm,38 mm,30 mm,
CCC(CC)C(=O)N1CCN(c2cc3c(cc2F)c(=O)c(C(=O)O)cn3C2CC2)CC1,1 µg/mL,17 mm,,5 µg/mL,33 mm,> 100 µg/mL,25 mm,39 mm,30 mm,> 100 µg/mL,81 mm,22 mm,26 mm,
CCCCCCC(=O)N1CCN(c2cc3c(cc2F)c(=O)c(C(=O)O)cn3C2CC2)CC1,> 100 µg/mL,20 mm,,10 µg/mL,28 mm,25 µg/mL,22 mm,45 mm,30 mm,> 100 µg/mL,71 mm,36 mm,20 mm,
CCCC(=O)N1CCN(c2cc3c(cc2F)c(=O)c(C(=O)O)cn3C2CC2)CC1,> 100 µg/mL,29 mm,,0.5 µg/mL,34 mm,> 100 µg/mL,44 mm,48 mm,6 mm,> 100 µg/mL,86 mm,40 mm,42 mm,<=10%
CCCCCCCC(=O)N1CCN(c2cc3c(cc2F)c(=O)c(C(=O)O)cn3C2CC2)CC1,25 µg/mL,14 mm,,10 µg/mL,16 mm,25 µg/mL,15 mm,6 mm,6 mm,> 100 µg/mL,65 mm,29 mm,14 mm,
CCCCC(=O)N1CCN(c2cc3c(cc2F)c(=O)c(C(=O)O)cn3C2CC2)CC1,1 µg/mL,35 mm,,5 µg/mL,38 mm,7.5 µg/mL,57 mm,47 mm,30 mm,> 100 µg/mL,80 mm,39 mm,35 mm,
CC(C)(C)C(=O)N1CCN(c2cc3c(cc2F)c(=O)c(C(=O)O)cn3C2CC2)CC1,> 100 µg/mL,33 mm,Active,,40 mm,7.5 µg/mL,36 mm,51 mm,22 mm,> 100 µg/mL,80 mm,44 mm,36 mm,
CCCCC(CC)C(=O)N1CCN(c2cc3c(cc2F)c(=O)c(C(=O)O)cn3C2CC2)CC1 (stereo unspecified),> 100 µg/mL,6 mm,,,12 mm,10 µg/mL,15 mm,6 mm,26 mm,> 100 µg/mL,65 mm,28 mm,12 mm,
CCCC(CCC)C(=O)N1CCN(c2cc3c(cc2F)c(=O)c(C(=O)O)cn3C2CC2)CC1,> 100 µg/mL,6 mm,,5 µg/mL,14 mm,10 µg/mL,6 mm,6 mm,6 mm,> 100 µg/mL,72 mm,26 mm,6 mm,
CC(CC(=O)N1CCN(c2cc3c(cc2F)c(=O)c(C(=O)O)cn3C2CC2)CC1)CC(C)(C)C (stereo unspecified),> 100 µg/mL,7 mm,Active,1 µg/mL,15 mm,25 µg/mL,10 mm,6 mm,35 mm,> 100 µg/mL,80 mm,25 mm,8 mm,
O=C(O)c1cn(C2CC2)c2cc(N3CCN(C(=O)c4ccccc4)CC3)c(F)cc2c1=O,> 100 µg/mL,7 mm,,0.2 µg/mL,21 mm,25 µg/mL,12 mm,6 mm,6 mm,> 100 µg/mL,49 mm,6 mm,13 mm,
CCCCCCCCC(=O)N1CCN(c2cc3c(cc2F)c(=O)c(C(=O)O)cn3C2CC2)CC1,10 µg/mL,11 mm,,10 µg/mL,6 mm,10 µg/mL,14 mm,30 mm,22 mm,> 100 µg/mL,55 mm,23 mm,12 mm,
